Laboratory results taken from ChEMBL document CHEMBL1155754, “Samioside, a new phenylethanoid glycoside with free-radical scavenging and antimicrobial activities from Phlomis samia” (J Nat Prod, 2001).
Values after ≈ are worked out from the molar mass of the structure shown.

How the values were obtained:
Format in all cases: functional
[1] = system: Radical scavenging activity; assay: Antioxidant activity assessed as DPPH free radical scavenging activity after 30 mins; design: concentration or dose not given beside the values
Procedure, shortened: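 Sample mixed with DPPH in ethanol and left 30 min at 37 °C. Optical density read at 515 nm. Ethanol replaced DPPH for the blank and DMSO replaced sample for the control. IC50 (amount scavenging 50% of DPPH) came from regression of average percent DPPH reduction against concentration, over three separate tests.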

Staphylococcus aureus [2] = assay: Antimicrobial activity against Staphylococcus aureus ATCC 25923 by agar dilution method
Procedure, shortened: (§1)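 Agar dilution against the listed ATCC bacterial strains. MIC taken as the lowest concentration preventing visible growth.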

Candida albicans = assay: Antimicrobial activity against Candida albicans ATCC 10231 by disk diffusion method
Procedure, shortened: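 Bauer-Kirby disk diffusion against Candida albicans ATCC 10231; experiments repeated three times, results expressed as average values (zone of inhibition).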

Candida tropicalis = assay: Antimicrobial activity against Candida tropicalis ATCC 13801 by disk diffusion method
Procedure, shortened: (§2)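 Bauer-Kirby disk diffusion against the listed ATCC bacterial and Candida strains. Growth inhibition read as zone of inhibition diameter (mm). Three repeat experiments, reported as averages.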

Nakaseomyces glabratus = assay: Antimicrobial activity against Candida glabrata ATCC 28838 by disk diffusion method; procedure, shortened: as §2
Enterobacter cloacae [3] = assay: Antimicrobial activity against Enterobacter cloacae ATCC 13047 by agar dilution method; procedure, shortened: as §1
Klebsiella pneumoniae [4] = assay: Antimicrobial activity against Klebsiella pneumoniae ATCC 13883 by agar dilution method; procedure, shortened: as §1
Pseudomonas aeruginosa [5] = assay: Antimicrobial activity against Pseudomonas aeruginosa ATCC 27853 by disk diffusion method; procedure, shortened: as §2
Klebsiella pneumoniae [6] = assay: Antimicrobial activity against Klebsiella pneumoniae ATCC 13883 by disk diffusion method; procedure, shortened: as §2
[7] = system: Staphylococcus epidermidis; assay: Antimicrobial activity against Staphylococcus epidermidis ATCC 12228 by disk diffusion method; procedure, shortened: as §2
Escherichia coli [8] = assay: Antimicrobial activity against Escherichia coli ATCC 25922 by disk diffusion method; procedure, shortened: as §2
[9] = system: Staphylococcus epidermidis; assay: Antimicrobial activity against Staphylococcus epidermidis ATCC 12228 by agar dilution method; procedure, shortened: as §1
Pseudomonas aeruginosa [10] = assay: Antimicrobial activity against Pseudomonas aeruginosa ATCC 27853 by agar dilution method; procedure, shortened: as §1
Staphylococcus aureus [11] = assay: Antimicrobial activity against Staphylococcus aureus ATCC 25923 by disk diffusion method; procedure, shortened: as §2
Escherichia coli [12] = assay: Antimicrobial activity against Escherichia coli ATCC 25922 by agar dilution method; procedure, shortened: as §1
Enterobacter cloacae [13] = assay: Antimicrobial activity against Enterobacter cloacae ATCC 13047 by disk diffusion method; procedure, shortened: as §2

Question: For COc1cc(-c2cc(=O)c3c(O)cc(O)cc3o2)ccc1O, which Activity [1] is on record?
Answer: Its Activity is < 40%.

Question: For COc1ccc(-c2oc3cc(O)cc(O)c3c(=O)c2OC)cc1, which Activity [1] is on record?
Answer: Its Activity is < 40%.

Question: For O=c1cc(-c2ccc(O)cc2)oc2cc(O)cc(O)c12, which Activity [1] is on record?
Answer: The Activity was < 40%.

Question: What does the source list for C[C@@H]1O[C@@H](O[C@@H]2[C@@H](O)[C@H](OCCc3ccc(O)c(O)c3)O[C@H](CO)[C@H]2OC(=O)/C=C/c2ccc(O)c(O)c2)[C@H](O)[C@H](O)[C@H]1O [ACETOSIDE]?
Answer: MIC (Staphylococcus aureus [2]): 400 µg/mL (≈ 640 µM); Activity [1]: > 70%; IC50 [1]: 48.9 µM

Question: Which “inhibition zone (IZ)” value (Candida albicans) does the source give for C[C@@H]1[C@H](O)[C@@H](C)/C=C/C=C/C=C/C=C/C=C/C=C/C=C/[C@H](O[C@@H]2O[C@H](C)[C@@H](O)[C@H](N)[C@@H]2O)C[C@@H]2O[C@](O)(C[C@@H](O)C[C@@H](O)[C@H](O)CC[C@@H](O)C[C@@H](O)CC(=O)O[C@H]1C)C[C@H](O)[C@H]2C(=O)O [AMPHOTERICIN B] here?
Answer: Its value is 20 mm.

Question: What about the “inhibition zone (IZ)” value (Candida tropicalis) of the same compound?
Answer: Its value is 22 mm.

Question: What about the “inhibition zone (IZ)” value (Nakaseomyces glabratus) of the same compound?
Answer: The value was 24 mm.

Question: With O=C(O)/C=C/c1ccc(O)c(O)c1 [CAFFEIC ACID] as the compound, how does the IC50 [1] read?
Answer: Its IC50 is 66.7 µM.

Question: For O=C(O)c1cc(O)c(O)c(O)c1 [GALLIC ACID], which IC50 [1] is on record?
Answer: The IC50 was 17.6 µM.

Question: For CCN[C@@H]1C[C@H](N)[C@@H](O[C@H]2OC(CN)=CC[C@H]2N)[C@H](O)[C@H]1O[C@H]1OC[C@](C)(O)[C@H](NC)[C@H]1O [NETILMICIN], which MIC (Enterobacter cloacae [3]) is on record?
Answer: The MIC was 8 µg/mL (≈ 16.8 µM).

Question: And the MIC (Klebsiella pneumoniae [4])?
Answer: Its MIC is 8 µg/mL (≈ 16.8 µM).

Question: And the “inhibition zone (IZ)” value (Pseudomonas aeruginosa [5])?
Answer: Its value is 20 mm.

Question: And the “inhibition zone (IZ)” value (Klebsiella pneumoniae [6])?
Answer: Its value is 25 mm.

Question: What about the MIC (Staphylococcus aureus [2]) of the same compound?
Answer: Its MIC is 4 µg/mL (≈ 8.41 µM).

Question: What about the “inhibition zone (IZ)” value [7] of the same compound?
Answer: The value was 24 mm.

Question: And the “inhibition zone (IZ)” value (Escherichia coli [8])?
Answer: Its value is 23 mm.

Question: And the MIC [9]?
Answer: Its MIC is 4 µg/mL (≈ 8.41 µM).

Question: What about the MIC (Pseudomonas aeruginosa [10]) of the same compound?
Answer: The MIC was 8.8 µg/mL (≈ 18.5 µM).

Question: And the “inhibition zone (IZ)” value (Staphylococcus aureus [11])?
Answer: Its value is 22 mm.

Question: And the MIC (Escherichia coli [12])?
Answer: The MIC was 10 µg/mL (≈ 21 µM).

Question: And the “inhibition zone (IZ)” value (Enterobacter cloacae [13])?
Answer: Its value is 22 mm.

Question: What does the source list for C[C@@H]1O[C@@H](O[C@@H]2[C@@H](O)[C@H](OCCc3ccc(O)c(O)c3)O[C@H](CO)[C@H]2OC(=O)/C=C/c2ccc(O)c(O)c2)[C@H](O)[C@H](O)[C@H]1O[C@@H]1OC[C@](O)(CO)[C@H]1O [SAMIOSIDE]?
Answer: MIC (Enterobacter cloacae [3]): 890 µg/mL (≈ 1180 µM); MIC (Klebsiella pneumoniae [4]): 790 µg/mL (≈ 1040 µM); inhibition zone (IZ) (Candida albicans): 8 mm; inhibition zone (IZ) (Pseudomonas aeruginosa [5]): 10 mm; inhibition zone (IZ) (Klebsiella pneumoniae [6]): 11 mm; MIC (Staphylococcus aureus [2]): 460 µg/mL (≈ 608 µM); inhibition zone (IZ) [7]: 16 mm; inhibition zone (IZ) (Escherichia coli [8]): 15 mm; Activity [1]: > 70%; IC50 [1]: 23.8 µM; MIC [9]: 480 µg/mL (≈ 634 µM); inhibition zone (IZ) (Candida tropicalis): 10 mm; MIC (Pseudomonas aeruginosa [10]): 850 µg/mL (≈ 1120 µM); inhibition zone (IZ) (Staphylococcus aureus [11]): 12 mm; MIC (Escherichia coli [12]): 520 µg/mL (≈ 687 µM); inhibition zone (IZ) (Nakaseomyces glabratus): 11 mm; inhibition zone (IZ) (Enterobacter cloacae [13]): 10 mm
